Yeast growth inh = reduces growth of yeast BB579 in restrictive medium; S. cerevisiae BB579 growth, OD615, 48 h; inhibition, % at 10 µM; 140,000 tested, 0.51% active; AID 804;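 active = inhibition above a set limit, 3 SD over the mean compound inhibition, cut at about 44% in these data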
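test system = yeast BB579 (DeaD) | buffer or medium = restrictive CSMM-D medium | doses = single compound dose of 10 µM, 0.25% DMSO final | times = 4 h preincubation and 48 h exposure at 30 °C | technique = culture absorbance at 615 nm | benchmarks = amphotericin B 10 µg/mL, positive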
TNAP inh hiacc = inhibitors of human TNAP at high phosphate acceptor concentration; P05186; purified TNAP, CDP-star luminescence, 1 M DEA; inhibition, % at 20 µM; 200,000 tested, 0.03% active; AID 1135;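 active = over 50% inhibition of tissue-nonspecific alkaline phosphatase at 20 µM in the single-dose screen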
Target sequence (P05186 whole entry, looked up): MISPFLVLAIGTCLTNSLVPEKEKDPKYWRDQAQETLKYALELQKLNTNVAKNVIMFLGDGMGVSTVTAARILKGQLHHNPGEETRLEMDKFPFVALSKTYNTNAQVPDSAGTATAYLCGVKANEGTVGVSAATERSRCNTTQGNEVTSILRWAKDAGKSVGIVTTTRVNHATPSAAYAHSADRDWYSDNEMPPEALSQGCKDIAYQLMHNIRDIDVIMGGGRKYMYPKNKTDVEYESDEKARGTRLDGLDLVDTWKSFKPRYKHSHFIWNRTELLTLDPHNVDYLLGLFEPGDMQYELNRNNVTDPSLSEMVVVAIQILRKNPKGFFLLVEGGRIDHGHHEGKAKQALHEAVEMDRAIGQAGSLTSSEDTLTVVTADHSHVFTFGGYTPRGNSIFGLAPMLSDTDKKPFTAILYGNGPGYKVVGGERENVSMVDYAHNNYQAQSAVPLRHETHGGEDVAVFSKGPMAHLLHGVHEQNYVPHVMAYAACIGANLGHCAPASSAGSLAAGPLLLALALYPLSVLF
TNAP act hi DEA = activators of human TNAP at high phosphate acceptor concentration; P05186; purified TNAP, CDP-star luminescence, 1 M DEA, 30 min; active compounds read high; 0 = EDTA background, 1 = DMSO-only activity; activation factor at 20 µM; 200,000 tested, under 10 active; AID 1136;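 active = activation factor at least 2 at 20 µM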
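Control set: EDTA negative control, DMSO positive control / Assay system: human TNAP / Quantity: TNAP 1/800 final / Evaluation: TNAP activation factor scaled between EDTA and DMSO control wells / Measured by: luminescent substrate turnover signal / Compound dosing: one dose, 20 µM / Times: 30 min enzyme reaction at room temperature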
Yeast lifespan up = extends the lifespan of yeast | S. cerevisiae growth with nicotinamide, OD615; deaD strain in restrictive glucose medium | inhibition of the nicotinamide effect, % at 10 µM | 130,000 tested, 0.68% active;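 active = inhibition above a set limit, placed 3 SD over the median of all compounds, cut at about 26% in these data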
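assay system = DeaD-strain S. cerevisiae | buffer or medium = restrictive glucose medium | reagent = 1.5 mM nicotinamide | compound = 10 µM single point, 0.25% DMSO | incubation = 48 h compound exposure at 30 °C, humidified | signal = OD615 measurement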
TNAP inh no acc = blocks human TNAP activity with no phosphate acceptor present; P05186; purified TNAP, CDP-star luminescence, 30 min; inhibition, % at 20 µM; 200,000 tested, 0.26% active; AID 1012;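 active = tissue-nonspecific alkaline phosphatase inhibition above about 50% at 20 µM in the single-dose screen, limit read from the data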
RAM inhibit = yeast RAM network inhibition. S. cerevisiae dse1pr::URA3 reporter, 5-FOA growth OD615, 2 d; analog-sensitive cbk1-as2 kinase mutant strain. AID 868. inhibition, % at 50 µM. 190,000 tested, 1.8% active;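 active = inhibition above a set limit, 3 SD over mean compound inhibition, cut at about 8.4% in these data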;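 also: inhibition rescues growth on 5-FOA so higher OD means more RAM inhibition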
RAM efflux-def = RAM network inhibition, efflux-deficient strain; max inhibition, %; 1,200 tested, under 10 active; shares compounds with RAM inhibit; AID 1305; S. cerevisiae efflux-deficient reporter strain, 5-FOA growth OD615, 2 days; call rule not given here
Hits are given with their value; – = inactive; · = no result shown. A selection: hits, their analogues and other compounds. The true share with any hit is near 2.8%.

SMILES	Yeast growth inh	TNAP inh hiacc	TNAP act hi DEA	Yeast lifespan up	TNAP inh no acc	RAM inhibit	RAM efflux-def
Cc1cc(C(=O)COc2ccc(Cl)cc2Br)c(C)n1C	·	–	–	·	–	12	–
CCOC(=O)c1ccc(COC(=O)c2ccc3c(c2)-c2ccccc2C3=O)cc1	–	–	–	–	–	12	–
CN(C)S(=O)(=O)c1cc(NC(=O)COC(=O)Cc2ccc(Br)cc2)ccc1Cl	–	–	–	–	–	12	–
Cc1ccc(NCc2n[nH]c(=S)n2Cc2ccccc2)cc1Cl	·	–	–	·	–	–	·
CCOC(=O)C1=C(Cc2ccc(OC)cc2)C(=O)c2ccccc2C1=O	–	–	–	–	–	12	–
CCOC(=O)COc1c(/C=N\OC)cc(Cl)cc1OC	·	–	–	·	–	–	·
CCCC(CCC)=NNc1ccc(S(=O)(=O)Nc2ccccc2OC)cc1[N+](=O)[O-]	–	–	–	–	–	16	–
CCOC(=O)C1CC(c2ccccc2)=NNC1=O (stereo unspecified)	·	–	–	·	–	–	·
Cc1ccc(CSc2ncnc3ccccc23)cc1	·	–	–	·	–	–	·
COc1ccc(CCNC(=O)c2ccc(-c3ccc([N+](=O)[O-])cc3Cl)o2)cc1	–	–	–	–	–	13	–
O=C1c2ccccc2C(=O)N1CCCCN(C(=O)c1ccc(Cl)s1)c1ccc(Cl)cc1	–	–	–	–	–	12	–
COc1ccccc1N1CCN(C(=O)c2sc3nc(-c4ccc(F)cc4)cn3c2C)CC1	–	–	–	–	–	–	·
Cc1ccc(C)c(NC(=O)c2sc(Cl)nc2-c2ccccc2)c1	–	–	–	–	–	15	–
Clc1ccc(CSc2nnc(/C=C/c3ccccc3)o2)cc1	–	–	–	–	–	13	–
CSc1ccccc1NC(=O)CSc1nncs1	·	–	–	·	–	–	·
COc1cccc(CN(Cc2ccco2)C(c2ccc(F)cc2)c2nnnn2C(C)(C)C)c1 (stereo unspecified)	–	–	–	–	–	14	–
O=S(=O)(c1cccs1)N1CCN(CC(O)COc2cc(Cl)ccc2Cl)CC1 (stereo unspecified)	–	–	–	–	–	–	·
COC(=O)C(N)Cc1ccc(O)c(O)c1 (stereo unspecified)	–	–	–	–	–	–	·
COc1ccc(N2C(=O)N(Cc3ccc(C)cc3)c3ccccc3S2(=O)=O)cc1	·	–	–	·	–	–	·
CC1CCC2(CC1)NC(=O)c1ccccc1O2 (stereo unspecified)	–	–	–	–	–	–	·
CCOC(=O)C(C)Sc1nc(-c2cccs2)ccc1C#N (stereo unspecified)	–	–	–	–	–	13	–
Cc1ccc(S(=O)(=O)N/N=C/c2ccccc2O)cc1[N+](=O)[O-]	·	–	–	·	–	–	·
CCN(CC)S(=O)(=O)c1ccc(NCC2COc3ccccc3O2)c([N+](=O)[O-])c1 (stereo unspecified)	–	–	–	–	–	17	–
CCOC(=O)c1c(-c2cccs2)csc1NC(=O)COC(=O)c1c(C)noc1C	–	–	–	–	–	12	–
CCc1cc(=O)[nH]c(-n2[nH]c(-c3ccccc3)cc2=O)n1	·	–	–	·	–	–	·
SMILES	Yeast growth inh	TNAP inh hiacc	TNAP act hi DEA	Yeast lifespan up	TNAP inh no acc	RAM inhibit	RAM efflux-def
O=C(OCc1nnc(-c2ccccc2)o1)C12CC3CC(CC(Br)(C3)C1)C2	·	–	–	·	–	21	–
CSC1=C(C#N)C(c2sccc2C)CC(=O)N1 (stereo unspecified)	·	–	–	·	–	–	·
Cc1cccc(C(=O)NC(=S)NNC(=O)c2ccc(Cl)cc2)c1	–	–	–	–	–	–	·
COc1ccc(OC)c(N(CC(N)=O)S(=O)(=O)c2ccc(OC)c(OC)c2)c1	–	–	–	–	–	–	·
CC1CN(C(=O)c2ccccc2)c2ccccc2NC1=O (stereo unspecified)	–	–	–	–	–	–	·
CCc1nc(SCC(=O)Nc2ccnc3ccccc23)n[nH]1	–	–	–	–	–	–	·
N#Cc1c(C(F)(F)F)cc(C2CC2)nc1N1CCCC1	–	–	–	–	–	14	–
O=C(C1COc2ccccc2O1)N1CCc2ccccc21 (stereo unspecified)	–	–	–	–	–	–	·
Cc1ccc(C(=O)N2CCCC(C(=O)c3cc(F)ccc3F)C2)s1 (stereo unspecified)	·	–	–	·	–	–	·
O=C(COC(=O)Cc1ccc(Cl)cc1)Nc1ccccc1-c1ccccc1	–	–	–	–	–	–	·
O=C(Nc1ccc(Cl)c(Cl)c1)c1ccc(Cn2cc(Cl)cn2)cc1	–	–	–	–	–	13	–
O=C(CSc1nnc(-c2cccc(S(=O)(=O)N3CCCCC3)c2)o1)NCCC1=CCCCC1	–	–	–	–	–	12	–
CC1CCc2nc(NC(=O)Nc3ccc4c(c3)OCO4)sc2C1 (stereo unspecified)	–	–	–	–	–	23	–
COc1ccc(-c2csc(NCc3ccco3)n2)cc1C	–	–	–	–	–	13	–
Cc1ccc(CNC(=O)c2ccc(NC(=O)CCS(=O)(=O)c3cccs3)cc2)cc1	–	–	–	–	–	–	·
COc1ccc(Cc2nc(-c3ccc(-n4cccc4)cc3)no2)cc1OC	–	–	–	–	–	12	–
CCN(CC)c1ccc(C(=O)OCC(=O)Nc2ccccc2-c2ccccc2)cc1	–	–	–	–	–	22	–
O=C(OCc1ccccc1F)c1ccc2c(c1)-c1ccccc1C2=O	–	–	–	–	–	13	–
CCCn1c2c(c(O)c(C(=O)Nc3ccccc3)c1=O)CCCC2	–	–	–	–	–	12	–
O=C(/C=C/c1ccccc1)n1cnnc1SC/C=C/c1ccccc1	–	–	–	–	–	12	–
CCOc1ccc(-c2nnc3ccc(SCc4ccc(C(=O)OC)o4)nn23)cc1	–	–	–	–	–	12	–
COC(=O)c1scc(C)c1N/N=C(\C)c1ccc(F)cc1F	–	–	–	–	–	13	–
CC1=NN(c2nc(-c3ccc(C)cc3)cs2)C(=O)C1N=Nc1ccc(C(N)=O)cc1 (stereo unspecified)	·	–	–	·	–	12	–
CC(=O)Nc1ccc(S(=O)(=O)Nc2nc3ccccc3nc2-n2ccc(=NC(=O)c3ccc(F)cc3)cc2)cc1	·	–	–	·	–	12	–
Cc1ccc(NC(=O)COc2ccc(CCO)cc2-n2nc3ccccc3n2)cc1C	–	–	–	–	–	12	–
CCOC(=O)c1c(NC(=O)CN2CCCc3ccccc32)sc(C)c1C	–	–	–	–	–	14	–
